Results on 6 compounds are retold here after ChEMBL document CHEMBL4373633, “New methods to assess 6-thiopurine toxicity and expanding its therapeutic application to pancreatic cancer via small molecule potentiators” (Medchemcomm, 2019).

In data set [1] the target is T1, UDP-glucose 6-dehydrogenase (Streptococcus pyogenes, UniProt P0C0F4). The data set is described as follows: Inhibition of Streptococcus pyogenes UDPGDH expressed in Escherichia coli assessed as inhibitior constant by mesuring UDPGA production after 20 to 120 secs by HPLC analysis. Put shortly: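 UDPGA formed by UDPGDH was quantified by reverse-phase C18 HPLC at 262 nm against a UDPGA standard curve. Aqueous phase 8 mM imidazole/2.5 mM TBAHS, pH 6.5; organic phase methanol; 0.5 mL/min gradient over a 23 min run. UDPG was varied at several inhibitor levels. Slopes of the lines were plotted against inhibitor concentration, and Ki was taken as the […] x-intercept.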
T1 sequence (P0C0F4 whole entry): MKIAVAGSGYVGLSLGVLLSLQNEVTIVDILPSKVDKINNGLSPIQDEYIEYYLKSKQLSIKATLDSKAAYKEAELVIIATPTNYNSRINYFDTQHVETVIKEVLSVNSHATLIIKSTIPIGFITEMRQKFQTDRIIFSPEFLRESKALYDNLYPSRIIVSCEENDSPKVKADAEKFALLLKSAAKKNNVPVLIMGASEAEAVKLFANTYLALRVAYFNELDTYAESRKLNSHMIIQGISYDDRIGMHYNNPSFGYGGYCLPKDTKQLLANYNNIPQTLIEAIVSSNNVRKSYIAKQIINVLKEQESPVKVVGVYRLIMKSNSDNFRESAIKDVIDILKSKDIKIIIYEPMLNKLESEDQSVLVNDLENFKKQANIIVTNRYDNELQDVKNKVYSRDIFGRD

Data set [2] deals with T1, UDP-glucose 6-dehydrogenase. Briefly: Inhibition of Streptococcus pyogenes UDPGDH expressed in Escherichia coli assessed as inhibitior constant after 20 to 120 secs by UV-VIS spectroscopic analysis.
Data set [3] is described as follows: Inhibition of UDPGDH/UGT-1A in hepatocytes (unknown origin) assessed as reduction in BDG production at 25 uM by HPLC analysis. Particulars: human. Format: ADME, cell-based.
Data set [4] deals with HeLa. Briefly: Synergistic antiproliferative activity against human HeLa cells at 2.5 to 5 uM after 72 hrs in presence of 6TP by alamar blue assay. Format: functional, cell-based.
For data set [5], the system named is REH. Briefly: Synergistic antiproliferative activity against human REH cells assessed as cell death at 5 uM after 72 hrs in presence of 25 uM 6TP by alamar blue assay (reference value: 12.2%). Format: functional. (Alamar Blue is a resazurin reagent that responds to reducing activity.)
Data set [6] concerns MIA PaCa-2. Briefly: Synergistic antiproliferative activity against human MIAPaCa2 cells assessed as cell death at 2.5 uM after 72 hrs in presence of 25 uM 6TP by alamar blue assay (reference value: 6.4%). The class given is functional.
The test system of data set [7] is REH. Briefly: Synergistic antiproliferative activity against human REH cells assessed as cell death at 5 uM after 72 hrs in presence of 100 uM 6TP by alamar blue assay (reference value: 49.5%). The class given is functional.
For data set [8], the system named is REH. Briefly: Synergistic antiproliferative activity against human REH cells assessed as cell death at 5 uM after 72 hrs in presence of 50 uM 6TP by alamar blue assay (reference value: 21.9%). Format: functional.
The test system of data set [9] is MIA PaCa-2. Briefly: Synergistic antiproliferative activity against human MIAPaCa2 cells assessed as cell death at 5 uM after 72 hrs in presence of 100 uM 6TP by alamar blue assay (reference value: 30.7%). The class given is functional.
Data set [10] deals with A549. Briefly: Antiproliferative activity against human A549 cells assessed as reduction in cell viability after 72 hrs by alamar blue assay. Format: functional, cell-based. Particulars: A549, 72 h. Put shortly:
(§1)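 Cell lines from ATCC, grown in medium with FBS and antibiotics at 37 °C, 5% CO2, 95% humidity. Compound DMSO stocks diluted in medium over 31.6 nM–200 μM, tested in triplicate. Plated at 2000 cells/well (adherent) or 3500 (suspension). After 69 h of continuous exposure, Alamar Blue was added for 3 h more. Fluorescence read at ex 560/em 590 nm. IC50 from ≥3 independent experiments.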

The subject of data set [11] is REH. Briefly: Synergistic antiproliferative activity against human REH cells assessed as cell death at 2.5 uM after 72 hrs in presence of 10 uM 6TP by alamar blue assay (reference value: 10.8%). Format: functional.
The subject of data set [12] is MIA PaCa-2. The data set is described as follows: Synergistic antiproliferative activity against human MIAPaCa2 cells assessed as cell death at 2.5 uM after 72 hrs in presence of 50 uM 6TP by alamar blue assay (reference value: 13.8%). Format: functional.
For data set [13], the system named is MIA PaCa-2. Briefly: Synergistic antiproliferative activity against human MIAPaCa2 cells assessed as cell death at 5 uM after 72 hrs in presence of 10 uM 6TP by alamar blue assay (reference value: 6.9%). Format: functional.
For data set [14], the system named is MIA PaCa-2. The data set is described as follows: Synergistic antiproliferative activity against human MIAPaCa2 cells assessed as cell death at 5 uM after 72 hrs in presence of 50 uM 6TP by alamar blue assay (reference value: 13.8%). The class given is functional.
Data set [15] has as its system MIA PaCa-2. The data set is described as follows: Synergistic antiproliferative activity against human MIAPaCa2 cells assessed as cell death at 2.5 uM after 72 hrs in presence of 100 uM 6TP by alamar blue assay (reference value: 30.7%). The class given is functional.
For data set [16], the system named is MIA PaCa-2. Briefly: Synergistic antiproliferative activity against human MIAPaCa2 cells assessed as cell death at 5 uM after 72 hrs in presence of 25 uM 6TP by alamar blue assay (reference value: 6.4%). Format: functional.
Data set [17] has as its system REH. The data set is described as follows: Synergistic antiproliferative activity against human REH cells assessed as cell death at 5 uM after 72 hrs in presence of 10 uM 6TP by alamar blue assay (reference value: 10.8%). Format: functional.
In data set [18] the test system is REH. Briefly: Synergistic antiproliferative activity against human REH cells assessed as cell death at 2.5 uM after 72 hrs in presence of 50 uM 6TP by alamar blue assay (reference value: 21.9%). The class given is functional.
For data set [19], the system named is REH. Briefly: Synergistic antiproliferative activity against human REH cells assessed as cell death at 2.5 uM after 72 hrs in presence of 25 uM 6TP by alamar blue assay (reference value: 12.2%). The class given is functional.
Data set [20] relates to A549. Briefly: Synergistic antiproliferative activity against human A549 cells at 2.5 to 5 uM after 72 hrs in presence of 6TP by alamar blue assay. The class given is functional, cell-based.
Data set [21] deals with U-937. Briefly: Synergistic antiproliferative activity against human U937 cells at 2.5 to 5 uM after 72 hrs in presence of 6TP by alamar blue assay based Chou-Talalay method. Format: functional, cell-based.
For data set [22], the system named is MIA PaCa-2. Briefly: Synergistic antiproliferative activity against human MIAPaCa2 cells assessed as cell death at 2.5 uM after 72 hrs in presence of 10 uM 6TP by alamar blue assay (reference value: 6.9%). The class given is functional.
Data set [23] concerns REH. Briefly: Synergistic antiproliferative activity against human REH cells assessed as cell death at 2.5 uM after 72 hrs in presence of 100 uM 6TP by alamar blue assay (reference value: 49.5%). Format: functional.
Data set [24] relates to REH. The data set is described as follows: Synergistic antiproliferative activity against human REH cells at 2.5 to 5 uM uM after 72 hrs in presence 6TP by alamar blue assay based alamar blue assay. The class given is functional, cell-based.
The subject of data set [25] is HeLa. The data set is described as follows: Antiproliferative activity against human HeLa cells assessed as reduction in cell viability after 72 hrs by alamar blue assay. The class given is functional, cell-based. The procedure, abridged: as §1
Data set [26] concerns MIA PaCa-2. The data set is described as follows: Antiproliferative activity against human MIAPaCa2 cells assessed as reduction in cell viability after 72 hrs by alamar blue assay. Format: functional, cell-based. Particulars: MIA PaCa-2, 72 h. The procedure, abridged: as §1
In data set [27] the test system is U-937. Briefly: Antiproliferative activity against human U937 cells assessed as reduction in cell viability after 72 hrs by alamar blue assay. Format: functional, cell-based. Particulars: U-937, 72 h. Put shortly:
as §1

Data set [28] is described as follows: Inhibition of Streptococcus pyogenes UDPGDH expressed in Escherichia coli/rat liver microsome UGT-1A assessed as reduction in BDG production at 10 uM by HPLC analysis. The class given is ADME. To be noted: microsomes. The procedure, abridged:
(§2)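 Coupled in vitro model in phosphate buffer with alamethicin. Microsomal UGT-1A 4.4 units/mL, 2 mM bilirubin, 10 mM NAD+, 5 mM UDPG, UDPGDH:UGT-1A ratio 1:2200. Reaction started by adding UDPGDH. UDPGA-rescue arm included 15 μM UDPGA. Bilirubin mono- and diglucuronide formation measured by HPLC.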

Data set [29] can be described thus: Inhibition of Streptococcus pyogenes UDPGDH expressed in Escherichia coli/rat liver microsome UGT-1A assessed as reduction in BMG production at 10 uM by HPLC analysis. The class given is ADME. Particulars: microsomes. The procedure, abridged: as §2
The nature of data set [30]: Inhibition of UDPGDH/UGT-1A in hepatocytes (unknown origin) assessed as reduction in BMG production at 5 uM in presence of UDPGA by HPLC analysis. Format: ADME, cell-based. To be noted: human.
A short description of data set [31]: Inhibition of Streptococcus pyogenes UDPGDH expressed in Escherichia coli/rat liver microsome UGT-1A assessed as reduction in BDG production at 5 uM by HPLC analysis. The class given is ADME. Particulars: microsomes. The procedure, abridged:
as §2
On the technique in general: Liver microsomes are vesicles of endoplasmic reticulum, rich in cytochrome P450 enzymes.

The nature of data set [32]: Inhibition of Streptococcus pyogenes UDPGDH expressed in Escherichia coli/rat liver microsome UGT-1A assessed as reduction in BDG production at 5 uM in presence of UDPGA by HPLC analysis. Particulars: microsomes. Format: ADME. The procedure, abridged: as §2
Data set [33] is described as follows: Inhibition of UDPGDH/UGT-1A in hepatocytes (unknown origin) assessed as reduction in BDG production at 5 uM by HPLC analysis. The class given is ADME, cell-based. Particulars: human.
The nature of data set [34]: Inhibition of Streptococcus pyogenes UDPGDH expressed in Escherichia coli/rat liver microsome UGT-1A assessed as reduction in BMG production at 5 uM by HPLC analysis. The class given is ADME. To be noted: microsomes. The procedure, abridged:
as §2

Data set [35] is described as follows: Inhibition of Streptococcus pyogenes UDPGDH expressed in Escherichia coli/rat liver microsome UGT-1A assessed as reduction in BMG production at 5 uM in presence of UDPGA by HPLC analysis. Format: ADME. To be noted: microsomes. The procedure, abridged: as §2

Each structure is given as a SMILES string. Active and inactive are the calls of the source. No cut-off for these calls is given here. Where only a bound is given, the exact number is not on record here.

The Ki is a dissociation constant, usually derived from enzyme kinetics or from competition with a known ligand. `Sc1ncnc2nc[nH]c12` [MERCAPTOPURINE ANHYDROUS]: the Ki in data set [1] was 111 µM; in data set [2] it was 288 µM. In data set [3], the “inhibition (INH)” value is given as “Active”.

For orientation: IC50 means the point on the concentration scale where inhibition reaches its midpoint. Take `COCOc1cc(OC)c(C(=O)/C=C/c2ccccc2)c(OCOC)c1`: the result with HeLa [4], with A549 [20] and in the data set with U-937 [21] was inactive. For the same compound, the Activity in the data set with REH [5] came to 19.1%; in the data set with MIA PaCa-2 [6], 18.6%; in the data set on REH [7], 51%; in the data set on REH [8], 26.1%; with MIA PaCa-2 [9] it was 61.2%; in the data set on REH [11], 11.1%. For the same compound, the Activity is recorded as 25.1% with MIA PaCa-2 [12]; 25.4% in the data set on MIA PaCa-2 [13]; 40.8% in the data set on MIA PaCa-2 [14]; 49.1% with MIA PaCa-2 [15]; 30% in the data set with MIA PaCa-2 [16]; 12.7% in the data set with REH [17]. In addition, the Activity in the data set with REH [18] was 22.1%; with REH [19] it was 13.5%; in the data set with MIA PaCa-2 [22], 16.5%; with REH [23], 51%. Further, the IC50 in the data set on A549 [10] came to 7.2 µM.

`COCOc1cc(OCOC)c(C(=O)/C=C/c2ccccc2)c(OCOC)c1`: the result in the data set on REH [24], in the data set on HeLa [4], with A549 [20] and with U-937 [21] was inactive. The Activity was 15% in the data set on MIA PaCa-2 [6]; 19.3% in the data set on MIA PaCa-2 [9]; 16.9% with MIA PaCa-2 [12]; 18.4% in the data set with MIA PaCa-2 [13]; 17% in the data set with MIA PaCa-2 [14]; 17.6% with MIA PaCa-2 [15]. Besides, the Activity is listed as 17.3% in the data set on MIA PaCa-2 [16] and 14.2% in the data set with MIA PaCa-2 [22]. In addition, the concentration for half-maximal inhibition (IC50) was over 20 µM in the data set on A549 [10], 12.2 µM in the data set on HeLa [25], over 20 µM in the data set on MIA PaCa-2 [26] and 7.4 µM with U-937 [27].

For `CNC(=O)c1cc(Oc2ccc(NC(=O)Nc3ccc(Cl)c(C(F)(F)F)c3)c(F)c2)ccn1` [REGORAFENIB], the “inhibition (INH)” value in data set [28] and in data set [29] was “Active” throughout.

In the case of `O=c1[nH]c(=S)c2[nH]c(=O)[nH]c2[nH]1`, the “inhibition (INH)” value in [30] is listed as “Not Active”; in data set [31], “Active”; in [32] it was “Not Active”; in [33], “Active”; in data set [34], “Active”; in data set [35] it was “Not Active”. In addition, the results for the inhibition constant Ki in data set [1] and in [2] were 5 µM and 7 µM, respectively.

As to `COCOc1cc(O)c(C(=O)/C=C/c2ccccc2)c(OCOC)c1`, the result with REH [24], in the data set with HeLa [4], with A549 [20] and with U-937 [21] was inactive. Moreover, the Activity worked out at 7.2% in the data set with MIA PaCa-2 [6]; 19.9% in the data set on MIA PaCa-2 [9]; 9.7% with MIA PaCa-2 [12]; 8.1% with MIA PaCa-2 [13]; 13% in the data set on MIA PaCa-2 [14]; 15.2% in the data set with MIA PaCa-2 [15]. Further, the Activity in the data set on MIA PaCa-2 [16] is reported as 8.2%; with MIA PaCa-2 [22], 7%.
